Test results: ChEMBL document CHEMBL1123703, “Hydroxamic acid inhibitors of 5-lipoxygenase” (J Med Chem, 1987)

target: T1, Polyunsaturated fatty acid 5-lipoxygenase (Rattus norvegicus) (UniProt P12527); assay: Percent inhibition against RBL-1 5-LO in vitro at 300 uM; format: cell-based
T1 sequence (whole entry): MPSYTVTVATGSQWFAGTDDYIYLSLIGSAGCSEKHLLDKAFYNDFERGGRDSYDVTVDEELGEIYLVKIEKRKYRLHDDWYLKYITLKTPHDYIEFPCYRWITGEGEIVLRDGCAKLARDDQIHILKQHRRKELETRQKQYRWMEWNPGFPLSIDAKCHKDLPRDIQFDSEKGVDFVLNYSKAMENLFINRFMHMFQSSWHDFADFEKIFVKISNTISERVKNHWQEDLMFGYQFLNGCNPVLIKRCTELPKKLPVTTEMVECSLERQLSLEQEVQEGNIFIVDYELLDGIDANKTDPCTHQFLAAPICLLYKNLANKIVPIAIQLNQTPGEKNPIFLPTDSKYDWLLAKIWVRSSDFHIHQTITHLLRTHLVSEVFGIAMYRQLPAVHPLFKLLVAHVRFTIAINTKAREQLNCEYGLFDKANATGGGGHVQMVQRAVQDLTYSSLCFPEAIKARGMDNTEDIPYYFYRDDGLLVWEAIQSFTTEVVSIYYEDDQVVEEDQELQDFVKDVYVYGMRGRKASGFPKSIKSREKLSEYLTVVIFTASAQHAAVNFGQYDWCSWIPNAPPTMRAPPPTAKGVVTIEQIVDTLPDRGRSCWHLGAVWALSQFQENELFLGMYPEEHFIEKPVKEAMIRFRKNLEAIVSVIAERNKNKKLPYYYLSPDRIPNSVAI
Summary of the method: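 20000g supernatant from 1.5 million homogenized RBL-1 cells, with test compound, in 200-μL incubations. Reactions were started with radiolabeled arachidonic acid and stopped by acidification and ether extraction. Products were separated from unconverted substrate by TLC and counted by liquid scintillation. Inhibition was taken from product formed with versus without inhibitor. Run in triplicate.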

| Structure (SMILES) | inhibition |
| --- | --- |
| NNC(=O)c1ccc2ccccc2c1 | 6% |
| CO/C(=N\O)c1ccc2ccccc2c1 | 74% |
| NC(=O)c1ccc2ccccc2c1 | 9% |
| O=C(O)c1ccc2ccccc2c1 | 0% |

target: T1, Polyunsaturated fatty acid 5-lipoxygenase (Rattus norvegicus); assay: Percent inhibition against RBL-1 5-LO in vitro at 30 uM; format: cell-based
Summary of the method: (§1)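 200-μL incubations held the 20000g supernatant of 1.5 million homogenized RBL-1 cells plus compound. Radiolabeled arachidonic acid started the reaction; acidification and ether extraction ended it. Product was resolved by TLC and counted by liquid scintillation, in triplicate. Inhibition was taken from the ratio of product formed with and without inhibitor.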

| Structure (SMILES) | inhibition |
| --- | --- |
| CONC(=O)c1ccc2ccccc2c1 | 0% |
| CN(O)S(=O)(=O)c1ccc2ccccc2c1 | 6% |

target: T1, Polyunsaturated fatty acid 5-lipoxygenase (Rattus norvegicus); assay: Percent inhibition against RBL-1 5-LO in vitro at 100 uM; format: cell-based; summary of the method: as §1

| Structure (SMILES) | inhibition |
| --- | --- |
| O=S(=O)(NO)c1ccc2ccccc2c1 | 51% |
| O=C(CO)c1ccc2ccccc2c1 | 15% |

target: T2, Polyunsaturated fatty acid lipoxygenase ALOX12 (Homo sapiens) (UniProt P18054); assay: Compound was tested for the percent of inhibition against 12-LO at 10 uM; format: functional
T2 sequence (whole entry): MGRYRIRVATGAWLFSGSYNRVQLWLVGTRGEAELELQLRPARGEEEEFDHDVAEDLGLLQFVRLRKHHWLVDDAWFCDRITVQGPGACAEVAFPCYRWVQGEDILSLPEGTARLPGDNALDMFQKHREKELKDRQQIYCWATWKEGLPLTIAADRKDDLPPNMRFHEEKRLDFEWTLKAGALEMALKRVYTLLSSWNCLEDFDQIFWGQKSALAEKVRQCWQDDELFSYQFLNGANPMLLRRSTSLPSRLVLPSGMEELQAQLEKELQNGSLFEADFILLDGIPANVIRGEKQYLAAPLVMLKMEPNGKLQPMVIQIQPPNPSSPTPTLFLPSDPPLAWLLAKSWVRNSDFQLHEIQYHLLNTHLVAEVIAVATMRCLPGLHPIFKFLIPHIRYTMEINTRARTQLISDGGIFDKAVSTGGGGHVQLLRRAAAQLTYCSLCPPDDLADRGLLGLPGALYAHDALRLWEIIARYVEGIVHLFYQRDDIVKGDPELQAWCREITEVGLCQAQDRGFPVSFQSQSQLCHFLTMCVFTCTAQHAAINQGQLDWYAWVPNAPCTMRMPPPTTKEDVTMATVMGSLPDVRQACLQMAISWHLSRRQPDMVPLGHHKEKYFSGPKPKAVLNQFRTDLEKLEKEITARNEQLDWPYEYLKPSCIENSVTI
Summary of the method: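 The RBL-1 enzyme was replaced by human platelet 12-lipoxygenase, soybean 15-lipoxygenase or sheep seminal vesicle cyclooxygenase. Reactions were started with radiolabeled arachidonic acid and stopped by acidification and ether extraction. Products were separated by TLC and counted by liquid scintillation, in triplicate. Inhibition was taken from the ratio of product formed with and without inhibitor.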

| Structure (SMILES) | inhibition |
| --- | --- |
| O=C(NO)c1ccc(-c2ccccc2)cc1 | 86% |

target: T1, Polyunsaturated fatty acid 5-lipoxygenase (Rattus norvegicus); assay: Percent inhibition against RBL-1 5-LO in vitro at 10 uM; format: cell-based; summary of the method: as §1

| Structure (SMILES) | inhibition |
| --- | --- |
| CCCCCCCCCCCCOc1ccc2cc(C(=O)NO)ccc2c1 | 11% |
| CCCCCCCCCOc1ccc2cc(C(=O)NO)ccc2c1 | 33% |

target: T3, Polyunsaturated fatty acid 5-lipoxygenase (Rattus norvegicus, UniProt P12527); assay: Compound was tested for its inhibition activity against 5-LO of the whole cell in vitro in rat.
T3 sequence (P12527 whole entry): T1 sequence (whole entry)

| Structure (SMILES) | IC50 |
| --- | --- |
| O=C(NO)c1ccc(-c2ccccc2)cc1 | 3.3 µM |

test system: Seed linoleate 15-lipoxygenase (Glycine max); assay: Compound was tested for the percent of inhibition against soybean 15-LO (at 100 uM)

| Structure (SMILES) | inhibition |
| --- | --- |
| O=C(NO)c1ccc(-c2ccccc2)cc1 | 30% |

target: T3, Polyunsaturated fatty acid 5-lipoxygenase; assay: In vitro inhibitory activity against RBL-1 5-LO; format: cell-based

| Structure (SMILES) | IC50 |
| --- | --- |
| O=C(NO)c1ccc(-c2ccc3ccccc3c2)cc1 | 0.33 µM |
| O=C(NO)c1cccc2ccccc12 | 43 µM |
| O=C(NO)c1ccc(C(F)(F)F)cc1 | 27 µM |
| O=C(/C=C/c1ccccc1)NO | 12 µM |
| O=C(NO)c1ccc([N+](=O)[O-])cc1 | 23 µM |
| O=C(/C=C/c1ccc2ccccc2c1)N(O)c1ccccc1 | 0.052 µM |
| O=C(Cc1ccc2ccccc2c1)NO | 19 µM |
| N#Cc1ccc(C(=O)NO)cc1 | 61 µM |
| Cc1ccc(C(=O)NO)cc1 | 65 µM |
| O=C(Cc1ccccc1)NO [PHENYLACETOHYDROXAMIC ACID] | 300 µM |
| C/C(=C\C(=O)N(C)O)c1ccc2ccccc2c1 | 0.12 µM |
| O=C(Cc1cccc2ccccc12)NO | 27 µM |
| O=C(NO)c1ccc2ccccc2c1 | 14 µM |
| COc1ccc2cc(C(=O)NO)ccc2c1 | 8.2 µM |
| Cc1cc(C)c(-c2ccc(C(=O)NO)cc2)c(C)c1 | 0.29 µM |
| O=C(NO)c1ccc(Br)cc1 | 14 µM |
| O=C(/C=C/c1ccc2ccccc2c1)N(O)C1CCCCC1 | 0.1 µM |
| Nc1ccc(C(=O)NO)cc1 | > 400 µM |

| Structure (SMILES) | IC50 |
| --- | --- |
| Cc1cc(C)c(-c2ccc(/C=C/C(=O)N(C)O)cc2)c(C)c1 | 0.022 µM |
| O=C(NO)c1ccccc1 [BENZOHYDROXAMATE] | 110 µM |
| O=C(NO)c1ccc(O)cc1 | 190 µM |
| CN(O)C(=O)c1ccc2ccccc2c1 | 1.3 µM |
| CN(O)C(=O)/C=C/c1ccc2ccccc2c1 | 0.1 µM |
| O=C(NO)c1ccc(-c2cccc3ccccc23)cc1 | 0.18 µM |
| O=C(C#Cc1ccccc1)NO | 46 µM |
| O=C(CCc1ccccc1)NO | 87 µM |
| CC(C)N(O)C(=O)/C=C/c1ccc2ccccc2c1 | 0.082 µM |
| CCCCC/C=C\CCOc1ccc2cc(C(=O)NO)ccc2c1 | 2.9 µM |
| O=C(/C=C\c1ccccc1)NO | 31 µM |
| O=C(NO)c1ccc(I)cc1 | 15 µM |
| Cc1cc(C)c(-c2ccc(C(=O)N(C)O)cc2)c(C)c1 | 0.064 µM |
| CCCCCCCCOc1ccc2cc(C(=O)NO)ccc2c1 | 7.1 µM |
| CCCCCCCOc1ccc2cc(C(=O)NO)ccc2c1 | 6.5 µM |
| C/C(=C\c1ccc2ccccc2c1)C(=O)N(C)O | 0.47 µM |
| O=C(CCCc1ccccc1)NO [PHENYLBUTYRYLHYDROXAMIC ACID] | 27 µM |

target: Prostaglandin G/H synthase 1 (Ovis aries) (UniProt P05979); assay: Compound was tested for the percent of inhibition against sheep seminal vesicle cyclooxygenase at 100 uM
Sequence (P05979 whole entry, looked up): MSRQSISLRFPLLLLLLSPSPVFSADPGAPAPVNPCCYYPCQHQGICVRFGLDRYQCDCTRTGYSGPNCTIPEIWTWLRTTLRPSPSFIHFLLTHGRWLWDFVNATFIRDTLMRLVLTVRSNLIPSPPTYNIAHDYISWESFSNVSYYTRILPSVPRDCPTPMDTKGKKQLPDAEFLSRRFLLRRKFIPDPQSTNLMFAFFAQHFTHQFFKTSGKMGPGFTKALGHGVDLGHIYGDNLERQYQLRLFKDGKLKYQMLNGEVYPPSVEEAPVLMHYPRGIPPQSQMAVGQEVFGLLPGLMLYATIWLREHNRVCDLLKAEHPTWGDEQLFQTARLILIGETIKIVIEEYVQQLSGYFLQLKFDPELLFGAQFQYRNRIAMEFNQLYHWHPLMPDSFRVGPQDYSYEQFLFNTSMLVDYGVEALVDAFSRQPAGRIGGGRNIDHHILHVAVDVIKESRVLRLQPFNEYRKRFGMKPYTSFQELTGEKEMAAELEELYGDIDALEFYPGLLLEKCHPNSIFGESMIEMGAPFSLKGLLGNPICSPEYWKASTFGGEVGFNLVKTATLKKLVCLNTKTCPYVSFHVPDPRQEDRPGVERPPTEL

| Structure (SMILES) | inhibition |
| --- | --- |
| O=C(NO)c1ccc(-c2ccccc2)cc1 | 50% |

target: T3, Polyunsaturated fatty acid 5-lipoxygenase; assay: Compound was tested for its inhibition activity against the 5-LO in isolated enzyme
Summary of the method: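 5-LO from the 20000g supernatant of 1.5 million homogenized RBL-1 cells, in 200-μL incubations across a range of compound concentrations. Reaction started with radiolabeled arachidonic acid and stopped by acidification and ether extraction. Products were separated from substrate by TLC and counted by liquid scintillation, in triplicate.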

| Structure (SMILES) | IC50 |
| --- | --- |
| O=C(NO)c1ccc(-c2ccccc2)cc1 | 4 µM |

target: T1, Polyunsaturated fatty acid 5-lipoxygenase (Rattus norvegicus); assay: Compound was tested for the percent of inhibition against 5-LO at 10 uM; summary of the method: as §1

| Structure (SMILES) | inhibition |
| --- | --- |
| O=C(NO)c1ccc(-c2ccccc2)cc1 | 86% |
